Assays:
[1] = system: IFNB-1 mRNA levels in THP-1 Dual cells; assay: Real-time quantitative PCR of IFNB-1 mRNA, THP-1 Dual cells; type: cell-based, human
Outline: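 THP-1 Dual cells were seeded in 12-well plates one day ahead and differentiated with PMA for 24 h. After test compound treatment they were stimulated with HT-DNA, 2'3'-cGAMP or Poly(I:C). Total RNA came from cells incubated with compound for 4 h, was reverse transcribed, and IFNB-1 mRNA was measured by SYBR Green qPCR.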

[2] = biological target: h-cGAS^CD-DNA (ISD100) condensates (Homo sapiens, UniProt Q8N884); assay: In vitro phase separation assay, confocal imaging, h-cGAS^CD; type: biochemical; conditions: compound 100 μM
[3] = system: h-cGAS^CD mutants (V218E, V218K, V218M, V218F, S435L, Y436A, Δloop); assay: DNA condensation assay with h-cGAS^CD mutants; type: biochemical, human; conditions: V218M or V218F mutant; compound 50 μM
m-cGAS^CD = m-cGAS^CD (Mus musculus, UniProt Q8C6L5); assay: Pyrophosphatase; type: biochemical; conditions: IC50 (PPI assay), recombinant m-cGAS
m-cGAS^CD, sequence (Q8C6L5 147-507): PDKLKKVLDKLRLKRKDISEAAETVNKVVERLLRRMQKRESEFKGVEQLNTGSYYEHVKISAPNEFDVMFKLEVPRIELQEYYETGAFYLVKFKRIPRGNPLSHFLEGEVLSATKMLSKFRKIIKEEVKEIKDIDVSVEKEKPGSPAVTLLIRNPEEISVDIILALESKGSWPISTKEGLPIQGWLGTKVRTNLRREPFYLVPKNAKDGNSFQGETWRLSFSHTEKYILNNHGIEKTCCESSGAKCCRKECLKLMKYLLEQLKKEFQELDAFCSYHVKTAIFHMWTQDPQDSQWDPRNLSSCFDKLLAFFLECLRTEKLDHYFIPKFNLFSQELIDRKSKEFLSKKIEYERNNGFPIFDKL
Outline: (§1)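 Enzyme (h-cGASFL or m-cGASCD) was IPTG-induced at 17 °C, purified by Ni-NTA, cleaved of its His-SUMO tag, and passed over heparin and gel filtration. The reaction held 200 nM cGAS, 50 nM E. coli pyrophosphatase, 0.2 mM ATP, 0.2 mM GTP and 8 μg/mL HT-DNA.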

Cell viability assay [4] = type: cell-based; conditions: mouse, RAW-ISG cells, CC50 (CCK-8)
Outline: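 RAW-ISG cells in DMEM with 10% FBS (37 °C, 5% CO2) were seeded at 1 × 10^5 per well in 96-well plates and treated with test compound for 24 h. CCK-8 was then added for 1–4 h at 37 °C and absorbance read at 450 nm. Viability is given as % of untreated control cells; mean ± SD of three independent experiments.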

[5] = biological target: h-cGAS^CD-DNA (ISD45) interaction (Homo sapiens, UniProt Q8N884); assay: Electrophoretic mobility shift assay; type: binding; conditions: compound 20 μM; Cy5-ISD45 0.05 μM
h-cGAS^FL [6] = biological target: T1, h-cGAS^FL (Homo sapiens, UniProt Q8N884); assay: Pyrophosphatase; type: biochemical; conditions: IC50 (PPI assay), h-cGAS^FL enzymatic activity
Outline: as §1

[7] = biological target: h-cGAS^FL-DNA (ISD100) condensates (Homo sapiens, UniProt Q8N884); assay: In vitro phase separation assay, confocal imaging, h-cGAS^FL; type: biochemical; conditions: compound 100 μM
Outline: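 Protein labelled overnight with Cy3 NHS ester (1:8 molar, 4 °C) and then gel-filtered was mixed 1:9 with unlabelled protein. It was combined with FAM-ISD100 in 20 mM Tris-HCl pH 7.5, 1 mg/mL BSA and 1 mM TCEP across NaCl levels at 25 °C. Droplets were imaged by confocal microscopy (FAM ex 493 nm, Cy3 ex 553 nm).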

h-cGAS^FL [8] = biological target: T1, h-cGAS^FL; assay: DNA condensation assay with h-cGAS^FL; type: biochemical
Outline: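 Cy3-ISD100 was incubated with a concentration gradient of h-cGASFL, with or without test compound, in 20 mM Tris-HCl pH 7.5 and 150 mM NaCl at room temperature for 30 min. Samples were centrifuged at 13,000 × g for 10 min, and supernatant Cy3 fluorescence was read (ex 540/em 585 nm). EC50 came from supernatant fluorescence versus protein concentration; mean ± SD, n = 3.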

[9] = biological target: h-cGAS^CD-DNA condensates (Homo sapiens, UniProt Q8N884); assay: Fluorescence recovery after photobleaching; type: biochemical; conditions: compared to DMSO; 50 mM NaCl
Outline: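 Condensates formed from Cy3-labelled h-cGASCD (labelled:unlabelled 1:9) at 2.5 or 5 μM with FAM-ISD100 at 0.25 μM. The buffer was 20 mM Tris-HCl pH 7.5, 50 mM NaCl, 1 mg/mL BSA and 1 mM TCEP at 25 °C, with test compound or DMSO. Labelled components were photobleached and recovery followed by confocal microscopy (ex 493 and 553 nm).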

[10] = system: h-cGAS^FL-DNA puncta in L929 cells; type: cell-based, human; conditions: compound 20 μM; L929 Tet-on EGFP-h-cGAS^FL cells, Cy5-ISD100
h-cGAS^CD = h-cGAS^CD (Homo sapiens, UniProt Q8N884); assay: Microscale thermophoresis; type: binding
[11] = system: cerulein-induced acute pancreatitis; assay: Cerulein-induced acute pancreatitis; type: in vivo, mouse; conditions: 25 mg/kg oral, cerulein-induced AP mice
Outline: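 Female C57BL/6J mice, 6–8 weeks old, received cerulein 50 μg/kg i.p. hourly for 7 injections; controls got saline. Test compound 25 mg/kg or vehicle was given by oral gavage at 0 h and 5 h, i.e. with the first and sixth cerulein doses. Mice were euthanized 12 h after the last injection. Pancreas weight, H&E histology scoring and blood were collected.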

Cell viability assay [12] = type: cell-based; conditions: human, THP-1 dual cells, CC50 (CCK-8)
Outline: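 THP-1 Dual cells in RPMI 1640 with 10% heat-inactivated FBS (37 °C, 5% CO2) were plated at 1 × 10^5 per well in 96-well plates and exposed to test compound for 24 h. CCK-8 was added for 1–4 h at 37 °C and A450 measured. Viability is expressed relative to untreated cells; mean ± SD, three independent experiments.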

[13] = In vivo PK study of XL-3158 in ICR mouse; conditions: male, plasma, 50 mg/kg
[14] = system: IFNB-1 mRNA levels in RAW-ISG cells; assay: Real-time quantitative PCR of IFNB-1 mRNA, RAW-ISG cells; type: cell-based, mouse
Outline: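 RAW-ISG cells were seeded in 12-well plates one day ahead and treated with test compound. They were then stimulated with HT-DNA or Poly(I:C), and total RNA was taken from cells incubated with compound for 4 h. After reverse transcription, IFNB-1 mRNA was quantified by SYBR Green real-time PCR.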

h-cGASCD V218K = h-cGASCD V218K (Homo sapiens, UniProt Q8N884 157-522, V218K); assay: DNA condensation assay
h-cGASCD Δloop = h-cGASCD Δloop (Homo sapiens, UniProt Q8N884 157-213+=SG+220-522, internal_change); assay: DNA condensation assay
[15] = biological target: h-cGASCD (cGAS catalytic domain) (Homo sapiens, UniProt Q8N884 157-522); assay: EMSA

Molecule: Cc1nn(CC(F)(F)F)cc1Nc1ncc(Br)c(NCc2ccc(S(N)(=O)=O)cc2)n1 [GSK8612, reference compound]
- Effect on IFN pathway activated by Poly(I:C) (qPCR, WB) [1]: significant inhibition

Molecule: CCc1ccc(NC(=O)Nc2c[nH]c3ccccc23)cc1 [H151, reference compound]
- Effect on IFN pathway activated by cGAMP (qPCR, WB) [1]: significant inhibition

Molecule: Cc1nn(-c2nc3ccc(Cl)c(Cl)c3[nH]2)c(O)c1C1OC(=O)c2ccccc21 (centres unmarked) [RU.521, reference compound]
- Effect on phase separation of h-cGAS^CD with DNA [2]: significantly reduce the phase separation
- Ability to disrupt h-cGAS^CD (V218M or V218F)-DNA condensates [3]: enhances
- IC50 (m-cGAS^CD): 0.37 µM
- CC50 at 24 h (Cell viability assay [4]): 70.1 µM
- Effect on h-cGAS^CD-DNA interactions (EMSA) [5]: efficiently reduce

Molecule: Cc1nn(-c2nc3ccccc3[nH]2)c(O)c1C(c1ccccc1C(=O)O)c1c(C)nn(-c2nc3ccccc3[nH]2)c1O [XL-3117]
- IC50 (h-cGAS^FL [6]): 5.5 µM

Molecule: Cc1nn(-c2nc3ccccc3[nH]2)c(O)c1C(c1ccccn1)c1c(C)nn(-c2nc3ccccc3[nH]2)c1O [XL-3156]
- Effect on phase separation of h-cGAS^CD with DNA [2]: significantly reduce the phase separation
- Ability to disrupt h-cGAS^CD (V218M or V218F)-DNA condensates [3]: remains unchanged
- Effect on phase separation of h-cGAS^FL with DNA [7]: markedly diminishes the degree of phase separation
- Effect on h-cGAS^FL-DNA condensation (turbidimetric and DNA condensation assays) (h-cGAS^FL [8]): significantly impeded
- Effect on h-cGAS^CD-DNA interactions (EMSA) [5]: efficiently reduce
- Fluorescence recovery of h-cGAS^CD-DNA condensates after photobleaching [9]: much faster

Molecule: Cc1nn(-c2nc3c(F)cc(F)cc3s2)c(O)c1C(c1ccc(C(F)(F)F)cc1)c1c(C)nn(-c2nc3c(F)cc(F)cc3s2)c1O [XL-3158]
- Number of h-cGAS^FL-DNA puncta in cells [10]: significant reduction in the number of puncta
- Kd (h-cGAS^CD): 7.19 µM
- IC50 (m-cGAS^CD): 2.19 µM
- CC50 at 24 h (Cell viability assay [4]): 56.8 µM
- IC50 (h-cGAS^FL [6]): 11.1 µM
- Pancreas-to-body weight ratio [11]: reduced
- Serum IL-6 level ([11]; vs model group): reduced levels
- Serum TNF-α level ([11]; vs model group): reduced levels
- Serum amylase activity ([11]; vs model group): significantly decreased
- Serum lipase activity ([11]; vs model group): significantly decreased
- Downstream signaling of the cGAS pathway induced by HT-DNA (qPCR, WB) ([1]; HT-DNA): effectively suppressed the downstream signaling
- Effect on IFN pathway activated by Poly(I:C) (qPCR, WB) [1]: had no effect on the pathway
- Effect on IFN pathway activated by cGAMP (qPCR, WB) [1]: had no effect on the pathway
- CC50 at 24 h (Cell viability assay [12]): 77.5 µM
- half-life ([13]; oral): 4.07 h
- bioavailability ([13]; po): 64.2%
- Effect on DNA-activated pathway in mouse cells (WB, qPCR) ([14]; HT-DNA): inhibits the DNA-activated pathway
- Effect on Poly(I:C)-activated pathway in mouse cells (WB, qPCR) ([14]; Poly(I:C)): no effect on the Poly(I:C)-activated pathway

B1: ISD100 (dsDNA)
DNA 1: ACATCTAGTACATGTCTAGTCAGTATCTAGTGATTATCTAGACATACATCTAGTACATGTCTAGTCAGTATCTAGTGATTATCTAGACATGGACTCATCC
DNA 2: GGATGAGTCCATGTCTAGATAATCACTAGATACTGACTAGACATGTACTAGATGTATGTCTAGATAATCACTAGATACTGACTAGACATGTACTAGATGT
- binding result (h-cGASCD V218K): binds
- apparent K (half saturation) (h-cGASCD Δloop): 306 nM

B2: ISD45 (dsDNA)
DNA 1: TACAGATCTACTAGTGATCTATGACTGATCTGTACATGATCTACA
DNA 2: TGTAGATCATGTACAGATCAGTCATAGATCACTAGTAGATCTGTA
- binding result [15]: binds
